Where “and” joins values, the source holds several entries; their conditions need not be identical. Identical values can stand only once.
Tested on: Rattus norvegicus
Assay: Inhibition of plasma triglycerides in normolipidemic rats after 2 hr of 50 mg/kg oral dosing; no significant change
Type: functional, organism-based
Parameters: dose 50 mg/kg
Settings: not given
How it was run: (§1)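 Overnight-fasted normolipidemic rats received a single oral dose in cornstarch vehicle. Blood was drawn at 2, 6 and 24 h post-dose and assayed for triglycerides and total cholesterol, with free access to food after the 6 h sample. Value is mean percent inhibition versus a separate vehicle-treated group, unpaired t test p < 0.05, NS = no significant change, N = 6.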

Compound	NS
COC(=O)NCCC1Cc2ccc(NC(=O)c3cccc(C)c3-c3ccc(C(F)(F)F)cc3)cc2C1 (stereo not drawn)	no significant change

Tested on: Canis familiaris
Assay: Inhibition of plasma total cholesterol in the normolipidemic dogs after day 0 of oral administration of 5 mg/kg/day.
Type: functional, Canis lupus familiaris
Settings: not given
How it was run: (§2)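 Normolipidemic dogs dosed once daily for 4 days by oral gavage, compound suspended in cornstarch vehicle. Plasma sampled 24 h after dosing on days 0, 2, 3 and 4, assayed for triglycerides and total cholesterol (mg/dL). Mean percent inhibition versus day-0 level is given for treated dogs; n = 6 per group; significance by one-way ANOVA, p < 0.05.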

Compound	Lipid level [mg/dL]
Cc1cccc(C(=O)Nc2ccc3c(c2)C[C@H](NS(=O)(=O)c2cccs2)C3)c1-c1ccc(C(F)(F)F)cc1	120

Tested on: Rattus norvegicus
Assay: Inhibition of plasma triglycerides in normolipidemic rats after 6 hr of 10 mg/kg oral dosing
Type: functional
Settings: not given
How it was run: as §1

Compound	Reduction [%]
Cc1cccc(C(=O)Nc2ccc3c(c2)C[C@H](NS(=O)(=O)c2cccs2)C3)c1-c1ccc(C(F)(F)F)cc1	56

Tested on: Canis familiaris
Assay: Inhibition of plasma total cholesterol in the normolipidemic dogs after day 4 of oral administration of 5 mg/kg/day
Type: functional, Canis lupus familiaris
Settings: not given
How it was run: as §2

Compound	Lipid level [mg/dL]
Cc1cccc(C(=O)Nc2ccc3c(c2)C[C@H](NS(=O)(=O)c2cccs2)C3)c1-c1ccc(C(F)(F)F)cc1	<70

Tested on: Rattus norvegicus
Assay: Inhibition of plasma triglycerides in normolipidemic rats after 2 hr of 50 mg/kg oral dosing
Type: functional
Settings: 50 mg/kg
How it was run: as §1

Compound	Reduction
Cc1cccc(C(=O)Nc2ccc3c(c2)C[C@H](NS(=O)(=O)c2cccs2)C3)c1-c1ccc(C(F)(F)F)cc1	88% and 83%

Tested on: Rattus norvegicus
Assay: Inhibition of total cholesterol in normolipidemic rats after 2 hr of 10 mg/kg oral dosing
Type: functional
Settings: not given
How it was run: as §1

Compound	Reduction [%]
Cc1cccc(C(=O)Nc2ccc3c(c2)C[C@H](NS(=O)(=O)c2cccs2)C3)c1-c1ccc(C(F)(F)F)cc1	26

Tested on: Rattus norvegicus
Assay: Inhibition of total cholesterol in normolipidemic rats after 24 hr of 50 mg/kg oral dosing
Type: functional, organism-based
Parameters: dose 50 mg/kg
Settings: not given
How it was run: as §1

Compound	NS
COC(=O)NCCC1Cc2ccc(NC(=O)c3cccc(C)c3-c3ccc(C(F)(F)F)cc3)cc2C1 (stereo not drawn)	no significant change

Tested on: Rattus norvegicus
Assay: Inhibition of total cholesterol in normolipidemic rats after 24 hr of 5 mg/kg oral dosing; no significant change
Type: functional, organism-based
Parameters: dose 5 mg/kg
Settings: not given
How it was run: as §1

Compound	NS
Cc1cccc(C(=O)Nc2ccc3c(c2)C[C@H](NS(=O)(=O)c2cccs2)C3)c1-c1ccc(C(F)(F)F)cc1	no significant change

Tested on: Rattus norvegicus
Assay: Inhibition of plasma triglycerides in normolipidemic rats after 6 hr of 50 mg/kg oral dosing
Type: functional
Settings: 50 mg/kg
How it was run: as §1

Compound	Reduction
Cc1cccc(C(=O)Nc2ccc3c(c2)C[C@H](NS(=O)(=O)c2cccs2)C3)c1-c1ccc(C(F)(F)F)cc1	83% and 56%

Tested on: Canis familiaris
Assay: Inhibition of plasma total cholesterol in the normolipidemic dogs after day 2 of oral administration of 5 mg/kg/ day.
Type: functional, Canis lupus familiaris
Settings: not given
How it was run: as §2

Compound	Lipid level [mg/dL]
Cc1cccc(C(=O)Nc2ccc3c(c2)C[C@H](NS(=O)(=O)c2cccs2)C3)c1-c1ccc(C(F)(F)F)cc1	<81

Tested on: Canis familiaris
Assay: Inhibition of plasma total triglycerides in the normolipidemic dogs after day 0 of oral administration of 5 mg/kg/day.
Type: functional, Canis lupus familiaris
Settings: not given
How it was run: as §2

Compound	Lipid level [mg/dL]
Cc1cccc(C(=O)Nc2ccc3c(c2)C[C@H](NS(=O)(=O)c2cccs2)C3)c1-c1ccc(C(F)(F)F)cc1	31

Tested on: Canis familiaris
Assay: Inhibition of plasma total cholesterol in the normolipidemic dogs after day 3 of oral administration of 5 mg/kg/day.
Type: functional, Canis lupus familiaris
Settings: not given
How it was run: as §2

Compound	Lipid level [mg/dL]
Cc1cccc(C(=O)Nc2ccc3c(c2)C[C@H](NS(=O)(=O)c2cccs2)C3)c1-c1ccc(C(F)(F)F)cc1	<72

Tested on: Canis familiaris
Assay: Inhibition of plasma total triglycerides in the normolipidemic dogs after day 4 of oral administration of 5 mg/kg/day
Type: functional, Canis lupus familiaris
Settings: not given

Compound	Lipid level [mg/dL]
Cc1cccc(C(=O)Nc2ccc3c(c2)C[C@H](NS(=O)(=O)c2cccs2)C3)c1-c1ccc(C(F)(F)F)cc1	<20

Tested on: Canis familiaris
Assay: Inhibition of plasma total triglycerides in the normolipidemic dogs after day 2 of oral administration of 5 mg/kg/day.
Type: functional, Canis lupus familiaris
Settings: not given
How it was run: as §2

Compound	Lipid level [mg/dL]
Cc1cccc(C(=O)Nc2ccc3c(c2)C[C@H](NS(=O)(=O)c2cccs2)C3)c1-c1ccc(C(F)(F)F)cc1	<24

Tested on: Rattus norvegicus
Assay: Inhibition of total cholesterol in normolipidemic rats after 6 hr of 5 mg/kg oral dosing
Type: functional
Settings: 5 mg/kg
How it was run: as §1

Compound	Reduction
Cc1cccc(C(=O)Nc2ccc3c(c2)C[C@H](NS(=O)(=O)c2cccs2)C3)c1-c1ccc(C(F)(F)F)cc1	50% and 34%

Tested on: Rattus norvegicus
Assay: Inhibition of total cholesterol in normolipidemic rats after 2 h of 5 mg/kg oral dosing
Type: functional
Settings: 5 mg/kg
How it was run: as §1

Compound	Reduction
Cc1cccc(C(=O)Nc2ccc3c(c2)C[C@H](NS(=O)(=O)c2cccs2)C3)c1-c1ccc(C(F)(F)F)cc1	25% and 23%

Tested on: Rattus norvegicus
Assay: Inhibition of plasma triglycerides in normolipidemic rats after 24 h of 50 mg/kg oral dosing; no significant change
Type: functional, organism-based
Parameters: dose 50 mg/kg
Settings: not given
How it was run: as §1

Compound	NS
COC(=O)NCCC1Cc2ccc(NC(=O)c3cccc(C)c3-c3ccc(C(F)(F)F)cc3)cc2C1 (stereo not drawn)	no significant change

Tested on: Canis familiaris
Assay: Inhibition of plasma total triglycerides in the normolipidemic dogs after day 3 of oral administration of 5 mg/kg/day.
Type: functional, Canis lupus familiaris
Settings: not given

Compound	Lipid level [mg/dL]
Cc1cccc(C(=O)Nc2ccc3c(c2)C[C@H](NS(=O)(=O)c2cccs2)C3)c1-c1ccc(C(F)(F)F)cc1	<24

Tested on: Rattus norvegicus
Assay: Inhibition of total cholesterol in normolipidemic rats after 6 h of […] mg/kg oral dosing; no significant change
Type: functional, organism-based
Parameters: dose 50 mg/kg
Settings: not given

Compound	NS
COC(=O)NCCC1Cc2ccc(NC(=O)c3cccc(C)c3-c3ccc(C(F)(F)F)cc3)cc2C1 (stereo not drawn)	no significant change

Tested on: Rattus norvegicus
Assay: Inhibition of total cholesterol in normolipidemic rats after 24 hr of 10 mg/kg oral dosing; no significant change
Type: functional, organism-based
Parameters: dose 10 mg/kg
Settings: not given
How it was run: as §1

Compound	NS
Cc1cccc(C(=O)Nc2ccc3c(c2)C[C@H](NS(=O)(=O)c2cccs2)C3)c1-c1ccc(C(F)(F)F)cc1	no significant change

Tested on: Rattus norvegicus
Assay: Inhibition of total cholesterol in normolipidemic rats after 2 hr of 50 mg/kg oral dosing; no significant change
Type: functional, organism-based
Parameters: dose 50 mg/kg
Settings: not given
How it was run: as §1

Compound	NS
COC(=O)NCCC1Cc2ccc(NC(=O)c3cccc(C)c3-c3ccc(C(F)(F)F)cc3)cc2C1 (stereo not drawn)	no significant change

Tested on: Rattus norvegicus
Assay: Inhibition of total cholesterol in normolipidemic rats after 6 hr of 10 mg/kg oral dosing
Type: functional
Settings: not given
How it was run: as §1

Compound	Reduction [%]
Cc1cccc(C(=O)Nc2ccc3c(c2)C[C@H](NS(=O)(=O)c2cccs2)C3)c1-c1ccc(C(F)(F)F)cc1	39

Tested on: Rattus norvegicus
Assay: Inhibition of plasma triglycerides in normolipidemic rats after 24 hr of 10 mg/kg oral dosing; no significant change
Type: functional, organism-based
Parameters: dose 10 mg/kg
Settings: not given
How it was run: as §1

Compound	NS
Cc1cccc(C(=O)Nc2ccc3c(c2)C[C@H](NS(=O)(=O)c2cccs2)C3)c1-c1ccc(C(F)(F)F)cc1	no significant change

Tested on: Rattus norvegicus
Assay: Inhibition of plasma triglycerides in normolipidemic rats after 2 hr of 10 mg/kg oral dosing
Type: functional
Settings: not given
How it was run: as §1

Compound	Reduction [%]
Cc1cccc(C(=O)Nc2ccc3c(c2)C[C@H](NS(=O)(=O)c2cccs2)C3)c1-c1ccc(C(F)(F)F)cc1	83

Tested on: Rattus norvegicus
Assay: Inhibition of plasma triglycerides in normolipidemic rats after 6 h of […] mg/kg oral dosing; no significant change
Type: functional, organism-based
Parameters: dose 50 mg/kg
Settings: not given

Compound	NS
COC(=O)NCCC1Cc2ccc(NC(=O)c3cccc(C)c3-c3ccc(C(F)(F)F)cc3)cc2C1 (stereo not drawn)	no significant change

Target: T1, Microsomal triglyceride transfer protein large subunit (Homo sapiens, UniProt P55157)
T1 sequence (P55157 whole entry): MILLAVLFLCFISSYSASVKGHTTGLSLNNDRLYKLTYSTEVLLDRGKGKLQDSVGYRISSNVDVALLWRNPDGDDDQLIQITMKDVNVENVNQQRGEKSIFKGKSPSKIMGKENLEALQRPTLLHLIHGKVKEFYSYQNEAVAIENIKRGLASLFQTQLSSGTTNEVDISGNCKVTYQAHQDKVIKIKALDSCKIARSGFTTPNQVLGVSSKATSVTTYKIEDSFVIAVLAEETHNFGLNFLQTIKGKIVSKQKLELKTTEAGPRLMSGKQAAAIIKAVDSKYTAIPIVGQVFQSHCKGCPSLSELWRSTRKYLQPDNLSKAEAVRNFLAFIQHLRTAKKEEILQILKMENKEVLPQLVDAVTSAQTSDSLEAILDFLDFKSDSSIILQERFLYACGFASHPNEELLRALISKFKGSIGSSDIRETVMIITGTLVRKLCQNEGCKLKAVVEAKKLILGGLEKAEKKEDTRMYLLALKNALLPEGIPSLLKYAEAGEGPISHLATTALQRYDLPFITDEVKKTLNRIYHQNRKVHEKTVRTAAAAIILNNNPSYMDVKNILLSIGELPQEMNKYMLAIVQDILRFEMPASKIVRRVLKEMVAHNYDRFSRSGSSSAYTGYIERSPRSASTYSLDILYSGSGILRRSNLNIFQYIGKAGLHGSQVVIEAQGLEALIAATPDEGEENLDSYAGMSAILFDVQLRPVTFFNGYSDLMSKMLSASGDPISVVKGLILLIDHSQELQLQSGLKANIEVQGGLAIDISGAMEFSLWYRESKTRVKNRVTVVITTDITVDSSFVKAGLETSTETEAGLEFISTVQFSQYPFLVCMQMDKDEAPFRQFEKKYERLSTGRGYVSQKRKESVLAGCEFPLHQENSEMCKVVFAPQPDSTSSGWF
Assay: In vitro inhibitory activity against MTP using MTP transfer assay
Settings: not given

Compound	IC50 [nM]
Cc1cccc(C(=O)Nc2ccc3c(c2)C[C@H](NS(=O)(=O)c2cccs2)C3)c1-c1ccc(C(F)(F)F)cc1	50
COC(=O)NCCC1Cc2ccc(NC(=O)c3cccc(C)c3-c3ccc(C(F)(F)F)cc3)cc2C1 (stereo not drawn)	70

Tested on: Rattus norvegicus
Assay: Inhibition of plasma triglycerides in normolipidemic rats after 24 hr of 50 mg/kg oral dosing
Type: functional
Settings: not given
How it was run: as §1

Compound	Reduction [%]
Cc1cccc(C(=O)Nc2ccc3c(c2)C[C@H](NS(=O)(=O)c2cccs2)C3)c1-c1ccc(C(F)(F)F)cc1	76

From ChEMBL document CHEMBL1134325, “Diaminoindanes as microsomal triglyceride transfer protein inhibitors” (J Med Chem, 2001)
